# A selection: hits, their analogues and other compounds. The true share with any hit is near 2.1%.
# FID counter: fluorescent intercalator displacement, NS3 helicase counter-screen; inhibition, % at 7.9 µM; DNA fluorescent intercalator displacement, fluorescence; hit rate 0.17% among 290,000; in the data active = inhibition above about 37%;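 also: 0% = vehicle and 100% = reference compound; higher means more ethidium bromide displaced from hairpin DNA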
# NS3 helicase inh: blocks Hepatitis C virus NS3 helicase unwinding | inhibition, % at 10.9 µM | hit rate 0.56% among 290,000 | NS3 helicase DNA unwinding, Cy5 molecular beacon fluorescence | AID 1800;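 active = inhibition above the mean of all tested compounds plus 3 SD, set per campaign, cut at about 35% in these data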;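 also: 0% = DMSO wells and 100% = thioflavine S control wells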
#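 System: NS3 helicase fragment of HCV / Schedule: 1 h at 25 °C / Control set: DMSO alone as 0% and 110 µM thioflavine S as 100% / Reagent: Cy5/quencher beacon DNA duplex and ATP to start / Technique: Cy5 fluorescence / Replication: singlicate / Evaluation: % inhibition of end-to-start signal ratio versus controls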
# SUMO HTRF inh: inhibitors of human SUMOylation (UBC9); P63279; HTRF SUMOylation assay, SAE1/SAE2 + UBC9, in vitro; inhibition, % at 35 µM; hit rate 0.36% among 290,000; in the data active = inhibition above about 50%, passing the limit was not always enough
# Target sequence (P63279 whole entry, looked up): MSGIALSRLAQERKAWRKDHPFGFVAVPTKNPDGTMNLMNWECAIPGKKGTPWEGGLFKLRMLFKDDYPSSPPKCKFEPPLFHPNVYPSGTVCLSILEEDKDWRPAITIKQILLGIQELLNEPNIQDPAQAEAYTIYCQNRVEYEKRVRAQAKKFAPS
# VIM-2 inhibitor: inhibitors of Pseudomonas aeruginosa VIM-2 metallo-beta-lactamase; purified VIM-2, nitrocefin hydrolysis, epi-absorbance fluorescence; inhibition, % at 5.6 µM; hit rate 0.89% among 290,000;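 active = inhibition above the mean of all tested compounds plus 3 SD, cutoff set per screening run, cut at about 7.5% in these data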;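 also: red hydrolysis product quenches plate fluorescence so inhibitors raise well fluorescence; 0% = enzyme with DMSO and 100% = DMSO without enzyme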
# IMP-1 inhibitor: inhibitors of Pseudomonas aeruginosa IMP-1 metallo-beta-lactamase; purified IMP-1, nitrocefin hydrolysis, epi-absorbance fluorescence; inhibition, % at 5.6 µM; hit rate 0.45% among 290,000; AID 1556;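 active = inhibition above the mean plus 3 SD of all compounds in the same screening run, cut at about 4.5% in these data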;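 also: 0% = IMP-1 with DMSO and 100% = DMSO wells lacking enzyme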
#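 Assay system: purified IMP-1; Quantity: IMP-1 0.2 nM before substrate addition; Medium: HEPES buffer pH 7.1 with ZnSO4 and Brij 35; Incubation: 15 min enzyme–compound preincubation, then 25 min nitrocefin reaction, 25 °C; Signal: fluorescence quenching readout, ex 480/em 530 nm; Controls: DMSO with and without IMP-1; Repeats: singlicate testing.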
# * hit, by the source's call; / = not tested or not shown.
SMILES,FID counter,NS3 helicase inh,SUMO HTRF inh,VIM-2 inhibitor,IMP-1 inhibitor
CS(=O)(=O)Nc1ccc(C2=NN(S(C)(=O)=O)C(c3ccc4c(c3)OCO4)C2)cc1 (stereo not given),-6,5,12,0,-3
CC(C(=O)O)n1c2ccccc2c2cnn(C)c(=O)c21 (stereo not given),-9,33,9,1,-3
COc1cccc(-c2nn(C)c3sc(C(=O)NCc4ccc5c(c4)OCO5)cc23)c1,-17,-18,-14,-2,-3
COc1cccc(OC)c1/C=C/C(=O)NC1CCCCC1,-18,1,2,0,-2
CCn1c(=O)c(CCC(=O)N2CCOCC2)c(C)c2c(C)nn(-c3ccccc3)c21,-45,-24,/,8.4*,-1
CN(C)c1nc(N)nc(Cn2ccnc2)n1,-3,4,5,8.8*,-3
CNc1ccc(Br)cc(C(=O)/C=C/c2cccc(OC)c2OC)c1=O,-28,32,12,1,6.5*
CCCc1cc(=O)oc2cc(OCC(=O)NCC(O)c3ccccc3)ccc12 (stereo not given),-27,16,5,-1,42*
Cc1cc(C)c2[nH]c(=O)c(CN(Cc3cccnc3)C(=S)NCCCN(C)C)cc2c1,17,-13,0,9.3*,-2
COc1cccc(-c2nn(C)c3sc(C(=O)NCc4ccc(C)o4)cc23)c1,-11,9,28,-1,4.7*
CC(=O)c1cccc(NC(=S)Nc2cccc3ccccc23)c1,0,13,95,-4,-2
O=C(O)c1cc(Cl)c2c(c1)[C@@H]1C=CC[C@@H]1[C@H](c1ccc(S(=O)(=O)N3CCOCC3)cc1)N2,-17,26,24,1,11*
Cc1[nH]nc2c1C1(CCN(Cc3ccccc3)CC1)C(C#N)=C(N)O2,-2,-2,-1,0,-1
Cc1ccc(S(=O)(=O)Nc2ccc(Br)cc2C(NCC(=O)O)c2ccccc2)cc1 (stereo not given),-19,-6,-12,0,-1
Cc1cccn2cc(-c3ccc(S(=O)(=O)N4CCOCC4)cc3)nc12,-19,1,56*,2,-3
COc1ccc2nc(-c3ccco3)c(-c3ccco3)nc2c1,-17,29,71*,1,3
CC(C)(C)n1cnnc1Sc1ncccc1[N+](=O)[O-],-4,9,13,-2,-1
Cc1cccn2c(=O)c3cc(C(=O)NCC4CCCO4)c(=N)n(CCN4CCOCC4)c3nc12 (stereo not given),-16,4,28,3,-3
O=C(Nc1ccc(S(=O)(=O)N2CCCC2)cc1)C1CCCCC1,-20,-6,1,-1,-2
CN(C)CCSc1nc(-c2ccccc2)nc2c1CCC2,8,-7,-2,9.8*,0
Cc1cccc(-n2c(CNC(=O)c3cccc([N+](=O)[O-])c3C)n[nH]c2=S)c1,0,6,-8,8.8*,-3
CCc1cc(-c2n[nH]c(=S)n2-c2cccc(C)c2)cs1,-27,8,-12,-1,-3
CC1CCc2c(c3ccccc3n2C(=O)CCl)C1 (stereo not given),-10,-3,13,5,-1
Clc1ccc2[nH]c3c(NCCCN4CCOCC4)ncnc3c2c1,38*,-15,-30,9.9*,2
COC1=C(Nc2ccccc2)C(=O)c2ccccc2C1=O,9,8,78,10*,3
SMILES,FID counter,NS3 helicase inh,SUMO HTRF inh,VIM-2 inhibitor,IMP-1 inhibitor
O=C1C2N=NN(CC(=O)N3N=C(c4ccccc4)CC3c3ccc([N+](=O)[O-])cc3)C2C(=O)N1c1ccccc1 (stereo not given),-28,-4,15,-3,-2
COc1ccc(CCNC(=O)c2cc3c(=O)n4ccccc4nc3n(CCCN3CCOCC3)c2=N)cc1,48*,-17,10,10*,-4
CCOc1cc2c(cc1C=O)OC(C)C2 (stereo not given),2,11,19,2,0
COC(=O)c1cc(S(=O)(=O)NCCc2ccc(SC)cc2)c[nH]1,-10,-8,12,-1,34*
S=c1[nH]nc(-c2ccncc2)n1/N=C/C=C/c1ccco1,-9,29,91*,-1,-2
CN(C)C(CNC(=O)CCCN1C(=O)c2cccc3cccc(c23)C1=O)c1ccccc1 (stereo not given),2,-2,15,9.2*,-4
Cc1cccc(Nc2ccccc2C(=O)OCC(=O)N2CCOCC2)c1C,-45,-3,-9,0,0
Cc1cc(=O)oc2c3c(cc(OCC(=O)N[C@@H](C)C(=O)O)c12)OC(C)(C)CC3,-38,-6,46,8.5*,-4
COc1ccccc1NC(=O)Cc1nnc(SCC(=O)Nc2nccs2)n1C,-14,-2,6,-3,-1
COc1ccc(Cl)cc1NC(=O)C1CCCN(S(C)(=O)=O)C1 (stereo not given),-11,-4,20,0,1
CN1C(=O)c2cccc3c(S(=O)(=O)Nc4ccc(O)c(C(=O)O)c4)ccc1c23,-21,4,7,12*,2
O=C(O)c1cc(Cl)c(Cl)cc1C(=O)Nc1cccc2cccnc12,1,-4,76*,9.1*,-3
CCC(C)NCCOCCOc1ccc(Cl)c2ccccc12 (stereo not given),51*,-44,6,3,3
CCc1ccc2c(CC(=O)Nc3nnc(C4CC4)s3)coc2c1,-11,1,7,-3,61*
CCC1CO/C(=C(\C(Cl)=C(Cl)Cl)[N+](=O)[O-])N1 (stereo not given),-1,-1,18,-6,-3
OCCCNc1c2ccccc2nc2ccccc12,45*,22,15,8.3*,-1
COCCn1c(C)cc(C(=O)CSc2cc(C)c3ccc(OC)cc3n2)c1C,-21,-1,4,-1,0
COCCC(=O)N1CCCC(C(=O)c2ccccc2SC)C1 (stereo not given),-8,-18,/,-2,19*
CCCc1cc(=O)oc2cc(OCC(=O)Nc3ccc(S(N)(=O)=O)cc3)ccc12,-21,27,/,-1,15*
O=[N+]([O-])c1ccc2[nH]cc(S(=O)(=O)N3CCN(c4cccc(Cl)c4)CC3)c2c1,39*,-19,-8,-2,0
COc1ccc(-c2csc(NC(=O)c3ccccc3OC)c2C(=O)O)cc1OC,-32,14,-2,0,-4
Cc1nn(C)cc1-c1n[nH]c(=S)n1-c1ccc(F)cc1,-9,-5,9,5,-2
COc1ccc(CCCC(=O)NCc2ccccc2)cc1C,-15,-3,5,-2,-4
O=C(NCC1CCCO1)c1ccc(COc2ccccc2Br)cc1 (stereo not given),-38,-33,-4,1,0
COc1cccc(/C=N/NC(=O)CC2C(=O)NN=C2C)c1OC (stereo not given),-4,7,13,1,-3
COc1ccc(N2CCc3c(C)nc4c(OC)cc(OC)cc4c32)c(OC)c1,5,-9,-29,-3,-4
O=C(CSc1nnc(NC(=O)Cc2ccccc2)s1)NCc1ccco1,-7,3,20,-1,-5
CC(C)C[C@H](NC(=O)OC(C)(C)C)C(=O)N[C@@H](CO)[C@H](O)[C@@H]1C[C@@H]1C(=O)NC1CC1,-10,-4,-5,0,-4

# Assay outcomes (PubChem)
